From ChEMBL document CHEMBL1122798, “Trypanocidal 1,3-arylene diketone bis(guanylhydrazone)s. Structure-activity relationships among substituted and heterocyclic analogues” (1984)

How the values were obtained:
Format in all cases: functional
Mus musculus [1] = species: Mus musculus; test: Effective dose against Trypanosoma brucei infection in mice
How it was run: (§1)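 Female Swiss-Webster mice (20–25 g) were infected ip with 5×10^4 T. brucei EATRO 110 organisms in fresh mouse blood diluted with minimum essential medium. Groups of 5 or 10 received a single ip dose in normal saline (solution or milled suspension, 20 μL/g) 6 h post-infection. Deaths within 72 h were scored as toxic. Survivors aparasitemic at 28 days (tail-blood wet films, phase contrast) counted as cures. ED50 was computed by Bliss/Litchfield–Wilcoxon, excluding toxic dosages.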

Mus musculus [2] = test: Compound was tested for Trypanocidal Activity in mice at 15 mg/kg; 9/10
Mus musculus [3] = test: Compound was tested for Trypanocidal Activity in mice at 2.5 mg/kg; 3/20
Mus musculus [4] = test: Compound was tested for Trypanocidal Activity in mice at 4 mg/kg; 11/20
Mus musculus [5] = test: Compound was tested for Trypanocidal Activity in mice at 10 mg/kg; 10/10
Mus musculus [6] = test: Compound was tested for Trypanocidal Activity in mice at 6 mg/kg; 14/20
Mus musculus [7] = test: Compound was tested for Trypanocidal Activity in mice at 1.5 mg/kg; 0/15
Mus musculus [8] = test: Compound was tested for Trypanocidal Activity in mice at 100 mg/kg; 0/5
Mus musculus [9] = test: Compound was tested for Trypanocidal Activity in mice at 40 mg/kg; 10/10
Mus musculus [10] = test: Compound was tested for Trypanocidal Activity in mice at 60 mg/kg; 0/5
Mus musculus [11] = test: Compound was tested for Trypanocidal Activity in mice at 25 mg/kg; 8/10
Mus musculus [12] = test: Compound was tested for Trypanocidal Activity in mice at 40 mg/kg; 0/10
Mus musculus [13] = test: Compound was tested for Trypanocidal Activity in mice at 60 mg/kg; 2/5
Mus musculus [14] = test: Compound was tested for Trypanocidal Activity in mice at 4 mg/kg; 10/20
Mus musculus [15] = test: Compound was tested for Trypanocidal Activity in mice at 1.5 mg/kg; 0/10
Mus musculus [16] = test: Compound was tested for Trypanocidal Activity in mice at 2.5 mg/kg; 1/10
Mus musculus [17] = test: Compound was tested for Trypanocidal Activity in mice at 60 mg/kg; 3/5
Mus musculus [18] = test: Compound was tested for Trypanocidal Activity in mice at 25 mg/kg; 18/20
Mus musculus [19] = test: Compound was tested for Trypanocidal Activity in mice at 6 mg/kg; 17/20
Mus musculus [20] = test: Compound was tested for Trypanocidal Activity in mice at 15 mg/kg; 19/20
Mus musculus [21] = test: Compound was tested for Trypanocidal Activity in mice at 10 mg/kg; 20/20
Mus musculus [22] = test: Compound was tested for Trypanocidal Activity in mice at 15 mg/kg; 10/10
Mus musculus [23] = test: Compound was tested for Trypanocidal Activity in mice at 4 mg/kg; 10/30
Mus musculus [24] = test: Compound was tested for Trypanocidal Activity in mice at 1.5 mg/kg; 0/20
Mus musculus [25] = test: Compound was tested for Trypanocidal Activity in mice at 6 mg/kg; 14/30
Mus musculus [26] = test: Compound was tested for Trypanocidal Activity in mice at 2.5 mg/kg; 5/30
Mus musculus [27] = test: Compound was tested for Trypanocidal Activity in mice at 25 mg/kg; 10/10
Mus musculus [28] = test: Compound was tested for Trypanocidal Activity in mice at 60 mg/kg; toxic deaths; 1/10
Mus musculus [29] = test: Tested for Trypanocidal Activity in mice at 10 mg/kg; 17/20; how it was run: as §1
Mus musculus [30] = test: Compound was tested for Trypanocidal Activity in mice at 40 mg/kg; 0/5
Mus musculus [31] = test: Compound was tested for Trypanocidal Activity in mice at 15 mg/kg; 0/5
Mus musculus [32] = test: Compound was tested for Trypanocidal Activity in mice at 25 mg/kg; 0/5
Mus musculus [33] = test: Compound was tested for Trypanocidal Activity in mice at 15 mg/kg; 11/20
Mus musculus [34] = test: Compound was tested for Trypanocidal Activity in mice at 10 mg/kg; 1/20
Mus musculus [35] = test: Compound was tested for Trypanocidal Activity in mice at 25 mg/kg; 4/5
Mus musculus [36] = test: Compound was tested for Trypanocidal Activity in mice at 6 mg/kg; 0/10
Mus musculus [37] = test: Compound was tested for Trypanocidal Activity in mice at 40 mg/kg; 1/5
Mus musculus [38] = test: Compound was tested for Trypanocidal Activity in mice at 40 mg/kg; 9/10
Mus musculus [39] = test: Compound was tested for Trypanocidal Activity in mice at 4 mg/kg; 24/45
Mus musculus [40] = test: Compound was tested for Trypanocidal Activity in mice at 10 mg/kg; 22/30
Mus musculus [41] = test: Compound was tested for Trypanocidal Activity in mice at 100 mg/kg; 1/5
Mus musculus [42] = test: Compound was tested for Trypanocidal Activity in mice at 2.5 mg/kg; 6/25
Mus musculus [43] = test: Compound was tested for Trypanocidal Activity in mice at 60 mg/kg; 7/10; how it was run: as §1
Mus musculus [44] = test: Compound was tested for Trypanocidal Activity in mice at 6 mg/kg; 32/45
Mus musculus [45] = test: Compound was tested for Trypanocidal Activity in mice at 10 mg/kg; 5/5
Mus musculus [46] = test: Compound was tested for Trypanocidal Activity in mice at 1.0 mg/kg; 9/10
Mus musculus [47] = test: Compound was tested for Trypanocidal Activity in mice at 100 mg/kg; 5/5
Mus musculus [48] = test: Compound was tested for Trypanocidal Activity in mice at 0.6 mg/kg; 23/25
Mus musculus [49] = test: Compound was tested for Trypanocidal Activity in mice at 0.06 mg/kg; 0/10
Mus musculus [50] = test: Compound was tested for Trypanocidal Activity in mice at 6 mg/kg; 10/10
Mus musculus [51] = test: Compound was tested for Trypanocidal Activity in mice at 40 mg/kg; 5/5
Mus musculus [52] = test: Compound was tested for Trypanocidal Activity in mice at 0.4 mg/kg; 24/45
Mus musculus [53] = test: Compound was tested for Trypanocidal Activity in mice at 0.25 mg/kg; 28/40
Mus musculus [54] = test: Compound was tested for Trypanocidal Activity in mice at 2.5 mg/kg; 9/10
Mus musculus [55] = test: Compound was tested for Trypanocidal Activity in mice at 25 mg/kg; 3/5
Mus musculus [56] = test: Compound was tested for Trypanocidal Activity in mice at 0.1 mg/kg; 1/10
Mus musculus [57] = test: Compound was tested for Trypanocidal Activity in mice at 1.5 mg/kg; 19/20
Mus musculus [58] = test: Compound was tested for Trypanocidal Activity in mice at 4 mg/kg; 10/10
Mus musculus [59] = test: Compound was tested for Trypanocidal Activity in mice at 150 mg/kg; 3/5
Mus musculus [60] = test: Compound was tested for Trypanocidal Activity in mice at 0.15 mg/kg; 6/20
Mus musculus [61] = test: Compound was tested for Trypanocidal Activity in mice at 60 mg/kg; 5/5
Mus musculus [62] = test: Compound was tested for Trypanocidal Activity in mice at 15 mg/kg; 3/5

Q: For C/C(=N\NC(=N)N)c1cc(C)cc(/C(C)=N/NC(=N)N)c1.Cl, which ED50 (Mus musculus [1]) is on record?
A: 4.1 mg/kg

Q: What about the Cures/total (Mus musculus [2]) of the same compound?
A: 9

Q: And the Cures/total (Mus musculus [3])?
A: 3

Q: And the Cures/total (Mus musculus [4])?
A: 11

Q: And the Cures/total (Mus musculus [5])?
A: 10

Q: And the Cures/total (Mus musculus [6])?
A: 14

Q: And the Cures/total (Mus musculus [7])?
A: 0

Q: And the Cures/total (Mus musculus [8])?
A: 0

Q: What about the Cures/total (Mus musculus [9]) of the same compound?
A: 10

Q: What about the Cures/total (Mus musculus [10]) of the same compound?
A: 0

Q: And the Cures/total (Mus musculus [11])?
A: 8

Q: Which Cures/total (Mus musculus [12]) does the source give for C/C(=N\NC(=N)N)c1cc(I)cc(/C(C)=N/NC(=N)N)c1.Cl here?
A: 0

Q: What about the Cures/total (Mus musculus [8]) of the same compound?
A: 0

Q: What about the Cures/total (Mus musculus [13]) of the same compound?
A: 2

Q: For C/C(=N\NC(=N)N)c1cccc(/C(C)=N/NC(=N)N)n1.Cl, which Cures/total (Mus musculus [14]) is on record?
A: 10

Q: And the Cures/total (Mus musculus [15])?
A: 0

Q: What about the ED50 (Mus musculus [1]) of the same compound?
A: 4.1 mg/kg

Q: And the Cures/total (Mus musculus [16])?
A: 1

Q: What about the Cures/total (Mus musculus [17]) of the same compound?
A: 3

Q: What about the Cures/total (Mus musculus [18]) of the same compound?
A: 18

Q: And the Cures/total (Mus musculus [8])?
A: 0

Q: What about the Cures/total (Mus musculus [9]) of the same compound?
A: 10

Q: What about the Cures/total (Mus musculus [19]) of the same compound?
A: 17

Q: And the Cures/total (Mus musculus [20])?
A: 19

Q: And the Cures/total (Mus musculus [21])?
A: 20

Q: For CCO.COc1cc(/C(C)=N/NC(=N)N)cc(/C(C)=N/NC(=N)N)c1.Cl, which “Mice cured (number)” value (Mus musculus [22]) is on record?
A: 10

Q: And the Cures/total (Mus musculus [23])?
A: 10

Q: What about the ED50 (Mus musculus [1]) of the same compound?
A: 5.4 mg/kg

Q: And the Cures/total (Mus musculus [24])?
A: 0

Q: What about the Cures/total (Mus musculus [25]) of the same compound?
A: 14

Q: And the Cures/total (Mus musculus [26])?
A: 5

Q: And the Cures/total (Mus musculus [27])?
A: 10

Q: And the Cures/total (Mus musculus [28])?
A: 1

Q: What about the Cures/total (Mus musculus [29]) of the same compound?
A: 17

Q: What about the Cures/total (Mus musculus [8]) of the same compound?
A: 0

Q: And the Cures/total (Mus musculus [9])?
A: 10

Q: C/C(=N\NC(=N)N)c1cccc(/C(C)=N/NC(=N)N)c1N.Cl was tested. Which Cures/total (Mus musculus [30]) did it give?
A: 0

Q: And the Cures/total (Mus musculus [31])?
A: 0

Q: And the Cures/total (Mus musculus [32])?
A: 0

Q: How did the Cures/total (Mus musculus [33]) turn out when C/C(=N\NC(=N)N)c1cncc(/C(C)=N/NC(=N)N)c1.Cl was run?
A: 11

Q: And the Cures/total (Mus musculus [34])?
A: 1

Q: What about the Cures/total (Mus musculus [35]) of the same compound?
A: 4

Q: And the Cures/total (Mus musculus [36])?
A: 0

Q: What about the Cures/total (Mus musculus [37]) of the same compound?
A: 1

Q: What does the source list for C/C(=N\NC(=N)N)c1cccc(/C(C)=N/NC(=N)N)c1.Cl [BIS(GUANYLHYDRAZONE) ;2M HYDROCHLORIDE]?
A: Mice cured (number) (Mus musculus [22]): 10; Cures/total (Mus musculus [38]): 9; Cures/total (Mus musculus [39]): 24; Cures/total (Mus musculus [15]): 0; ED50 (Mus musculus [1]): 4.2 mg/kg; Cures/total (Mus musculus [40]): 22; Cures/total (Mus musculus [41]): 1; Cures/total (Mus musculus [42]): 6; Cures/total (Mus musculus [43]): 7; Cures/total (Mus musculus [27]): 10; Cures/total (Mus musculus [44]): 32

Q: What does the source list for CC(=O)NCC(=O)O.N=C(N)c1ccc(/N=N/Nc2ccc(C(=N)N)cc2)cc1 [DIMINAZEN ACETURATE]?
A: Cures/total (Mus musculus [45]): 5; Cures/total (Mus musculus [46]): 9; Cures/total (Mus musculus [47]): 5; Cures/total (Mus musculus [48]): 23; Cures/total (Mus musculus [49]): 0; ED50 (Mus musculus [1]): 0.24 mg/kg; Cures/total (Mus musculus [50]): 10; Cures/total (Mus musculus [51]): 5; Cures/total (Mus musculus [52]): 24; Cures/total (Mus musculus [53]): 28; Cures/total (Mus musculus [54]): 9; Cures/total (Mus musculus [55]): 3; Cures/total (Mus musculus [56]): 1; Cures/total (Mus musculus [57]): 19; Cures/total (Mus musculus [58]): 10; Cures/total (Mus musculus [59]): 3; Cures/total (Mus musculus [60]): 6; Cures/total (Mus musculus [61]): 5; Cures/total (Mus musculus [62]): 3
